Source: ChEMBL document CHEMBL1134669, “N-Succinyl-(beta-alanyl-L-leucyl-L-alanyl-L-leucyl)doxorubicin: an extracellularly tumor-activated prodrug devoid of intravenous acute toxicity” (2001)

What was measured:
Mus musculus [1] = assay: Effect of heparin pretreatment on the acute toxicity when 0 IU of heparin administered; Activity as % of animals; assay type: functional
Method in brief: (§1)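 Male OF-1 mice; heparin (low molecular weight, 0, 4000 or 8000 IU in 0.9% NaCl, filter-sterilized) given ip or iv 1 h before iv bolus of prodrug in 0.9% NaCl (10 µL/g body weight) at 172.4 µmol/kg. Acute toxicity scored as % of animals; survival time recorded in days. At least 3 animals per experiment.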

Mus musculus [2] = assay: Minimum survival time after heparin pretreatment to mice at 0 IU of heparin administered
Mus musculus [3] = assay: Maximum survival time after heparin pretreatment to mice at 8000 IU of heparin administered intraperitoneally; assay type: functional; method in brief: as §1
Mus musculus [4] = assay: Effect of heparin pretreatment on the acute toxicity when 4000 IU of heparin administered ip; Activity as % of animals; assay type: functional; method in brief: as §1
Mus musculus [5] = assay: Effect of heparin pretreatment on the acute toxicity when 8000 IU of heparin administered ip; assay type: functional; method in brief: as §1
Mus musculus [6] = assay: Maximum survival time after heparin pretreatment to mice at 4000 IU of heparin administered intravenously; assay type: functional; method in brief: as §1
Mus musculus [7] = assay: Effect of heparin pretreatment on the acute toxicity when 4000 IU of heparin administered iv; Activity as % of animals; assay type: functional; method in brief: as §1
Mus musculus [8] = assay: Maximum survival time after heparin pretreatment to mice at 4000 IU of heparin administered intraperitoneally; assay type: functional; method in brief: as §1

COc1cccc2c1C(=O)c1c(O)c3c(c(O)c1C2=O)C[C@@](O)(C(=O)CO)C[C@@H]3O[C@H]1C[C@H](NC(=O)[C@H](CC(C)C)NC(=O)[C@H](C)NC(=O)[C@H](CC(C)C)NC(=O)CCNC(=O)CCC(=O)[O-])[C@H](O)[C@H](C)O1.[Na+]
Acute toxicity (Mus musculus [1]): 0% | min survival time (Mus musculus [2]): 9 days

CC(O)C(=O)O.COc1cccc2c1C(=O)c1c(O)c3c(c(O)c1C2=O)C[C@@](O)(C(=O)CO)C[C@@H]3O[C@H]1C[C@H](NC(=O)[C@H](CC(C)C)NC(=O)[C@H](C)NC(=O)[C@H](CC(C)C)NC(=O)CCN)[C@H](O)[C@H](C)O1
MST (Mus musculus [3]): 11 days | Acute toxicity (Mus musculus [4]): 37% | Acute toxicity (Mus musculus [5]): 0% | Acute toxicity (Mus musculus [1]): 100% | MST (Mus musculus [6]): 11 days | min survival time (Mus musculus [2]): 0 days | Acute toxicity (Mus musculus [7]): 33% | MST (Mus musculus [8]): 9 days
